The record followed here is ChEMBL document CHEMBL3108700, “Designing anti-inflammatory drugs from parasitic worms: a synthetic small molecule analogue of the Acanthocheilonema viteae product ES-62 prevents development of collagen-induced arthritis” (J Med Chem, 2013).

Series [1] is described as follows: Cytotoxicity against CpG-stimulated BALB/c mouse BMDM assessed as loss of cell viability at 5 ug/mL preincubated for 18 hrs followed by CpG challenge measured after 24 hrs by 7-AAD staining-based flow cytometric analysis. In outline: (§1)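 BALB/c bone marrow macrophages (2 × 10^5/well) were rested 24 h in complete RPMI, then given 5 μg/mL compound for 18 h. Cells were stained with 7-AAD for 10 min on ice and the dead fraction read by flow cytometry. One experiment is representative of two.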
In general terms: In flow cytometry, cells or beads pass a laser one at a time.

The species named for series [2] is Mus musculus. Kind of series: Inhibition of TLR4/IL-1R in BALB/c mouse BMDM assessed as downregulation of LPS-stimulated MyD88 expression at 5 ug/mL preincubated for 2 hrs followed by LPS challenge measured after 18 hrs by flow cytometric analysis (reference value: 127%); values are per cent of control.
The next series has as its system BMDC. The experiment in a line: Antiinflammatory activity in mouse BMDC assessed as downregulation of TLR4 expression. In kind it is functional.
Series [3] deals with Mus musculus. Kind of series: Antiinflammatory activity in DBA/1 mouse collagen-induced arthritis model assessed as reduction in serum level of IL-17 at 50 ug/kg, sc administered 2 days prior to collagen challenge continued till day 21 post collagen challenge by ELISA. It counts as functional, organism-based. The method, boiled down:
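Serum IL-17 was measured by ELISA in CIA mice dosed subcutaneously (1 μg/dose or PBS) on days −2, 0 and 21. Values are the mean of triplicate analyses per individual mouse (PBS n = 12, treated n = 13).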

In series [4] the target is T1, Toll-like receptor 4 (Mus musculus) (UniProt Q9QUK6).
T1 sequence (whole entry): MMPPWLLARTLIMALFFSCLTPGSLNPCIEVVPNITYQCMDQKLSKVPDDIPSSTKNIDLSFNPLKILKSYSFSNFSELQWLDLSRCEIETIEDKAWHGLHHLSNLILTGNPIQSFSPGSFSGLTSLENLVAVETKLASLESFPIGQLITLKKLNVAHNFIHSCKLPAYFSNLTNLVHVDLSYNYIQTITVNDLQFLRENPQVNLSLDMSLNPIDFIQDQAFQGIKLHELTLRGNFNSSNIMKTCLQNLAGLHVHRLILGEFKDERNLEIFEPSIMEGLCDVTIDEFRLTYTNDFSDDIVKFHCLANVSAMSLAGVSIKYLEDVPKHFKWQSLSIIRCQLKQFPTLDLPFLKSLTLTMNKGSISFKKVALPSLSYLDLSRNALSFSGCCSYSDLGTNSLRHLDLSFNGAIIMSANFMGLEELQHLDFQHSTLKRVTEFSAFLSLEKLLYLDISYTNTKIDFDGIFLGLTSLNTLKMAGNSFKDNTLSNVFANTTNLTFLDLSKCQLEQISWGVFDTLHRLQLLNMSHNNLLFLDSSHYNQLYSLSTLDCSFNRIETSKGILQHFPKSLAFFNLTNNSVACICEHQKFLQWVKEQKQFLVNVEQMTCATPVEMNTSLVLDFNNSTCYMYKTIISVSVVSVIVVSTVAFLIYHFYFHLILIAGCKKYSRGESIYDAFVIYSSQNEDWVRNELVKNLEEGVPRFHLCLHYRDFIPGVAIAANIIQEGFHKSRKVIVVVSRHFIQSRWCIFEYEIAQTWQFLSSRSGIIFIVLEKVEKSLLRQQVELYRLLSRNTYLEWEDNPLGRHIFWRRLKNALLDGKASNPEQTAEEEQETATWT
Kind of series: Inhibition of TLR4 in BALB/c mouse BMDM assessed as downregulation of LPS-stimulated IL-6 level at 5 ug/ml preincubated for 18 hrs followed by LPS challenge measured after 24 hrs by ELISA relative to control. In outline:
(§2)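 BALB/c male bone marrow macrophages were differentiated 7 days with L929 supernatant (≥99% CD11b+/F4/80+). Cells were plated at 2 × 10^5/well in triplicate, rested overnight, and given compounds at 5 μg/mL for 18 h. They were then stimulated with 100 ng/mL S. minnesota LPS, 10 ng/mL Pam3CSK4 (BLP) or 0.01 μM CpG for 24 h. Supernatant IL-12p40 and IL-6 were measured by ELISA (sensitivity 16 pg/mL).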
A general note: An ELISA detects its analyte on a solid surface through an enzyme-linked reagent.

The target of series [5] is T2, TLR2/TLR6 (Mus musculus) (UniProt Q9QUN7+Q9EPW9). Kind of series: Inhibition of TLR2/6 in BALB/c mouse BMDM assessed as downregulation of BLP-stimulated IL-12p40 level at 5 ug/ml preincubated for 18 hrs followed by BLP challenge measured after 24 hrs by ELISA relative to control. It counts as protein-complex assay. In outline:
as §2

In series [6] the target is T1, Toll-like receptor 4 (Mus musculus). The experiment in a line: Inhibition of TLR4 in BALB/c mouse BMDM assessed as downregulation of LPS-stimulated IL-12p40 level at 5 ug/ml preincubated for 18 hrs followed by LPS challenge measured after 24 hrs by ELISA relative to control. The method, boiled down: as §2
The target is the same in series [7]. The experiment in a line: Inhibition of TLR4 in C57BL/6 mouse BMDC assessed as reduction of LPS-induced IL-6 production at 5 ug/mL preincubated for 2 hrs prior to LPS challenge measured after 24 hrs by ELISA. The method, boiled down: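 C57BL/6 bone marrow DCs were generated in complete RPMI with 10 ng/mL GM-CSF. They were preincubated ± compound at 5 μg/mL for 2 h, then stimulated with LPS for 24 h. TNF-α, IL-6 and IL-23 in conditioned medium were measured by ELISA. Values are means of triplicates ± SEM pooled from 4 experiments.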

Series [8] deals with T2, TLR2/TLR6 (Mus musculus). The experiment in a line: Inhibition of TLR2/6-mediated NFkappaB p65 activation in BLP-stimulated BALB/c mouse BMDM at 5 ug/ml preincubated for 18 hrs followed by BLP challenge measured after 1 hr by TransAM ELISA. It counts as protein-complex assay. In outline: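 Bone marrow macrophages (4 × 10^6/well) had their medium changed after 24 h, were pretreated with compounds at 5 μg/mL for 18 h, then stimulated for 1 h with 100 ng/mL LPS, 10 ng/mL BLP or 1 μM CpG. Activated NFκB p65 in nuclear extracts was measured by TransAM ELISA in duplicate.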

Series [9] deals with Mus musculus. The experiment in a line: Antiinflammatory activity in DBA/1 mouse collagen-induced arthritis model assessed as reduction in number of CD8+ T cells at 50 ug/kg, sc administered 2 days prior to collagen challenge continued till day 21 post collagen challenge. In kind it is functional, organism-based. The following applies: T-cell. In outline:
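Dosing was 1 μg/dose or PBS given subcutaneously on days −2, 0 and 21 of CIA. Total, CD4+, CD8+ and γδ T cell numbers in draining lymph nodes were counted by flow cytometry for each mouse. Naive mice not exposed to collagen served as a further control (naive n = 7; PBS and treated n = 13).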

The nature of series [10]: Cytotoxicity against mouse BMDC assessed as reduction in cell viability.
The nature of series [11]: Cytotoxicity against LPS-stimulated BALB/c mouse BMDM assessed as loss of cell viability at 5 ug/mL preincubated for 18 hrs followed by LPS challenge measured after 24 hrs by 7-AAD staining-based flow cytometric analysis. In outline:
as §1

The target of series [12] is T2, TLR2/TLR6 (Mus musculus). The experiment in a line: Inhibition of TLR2/6 in BALB/c mouse BMDM assessed as downregulation of BLP-stimulated IL-6 level at 5 ug/ml preincubated for 18 hrs followed by BLP challenge measured after 24 hrs by ELISA relative to control. It counts as protein-complex assay. In outline: as §2

Calls of active or inactive are those of the source. Unless noted, no cut-off for these calls is given here.

As for `CN(C)CCS(=O)(=O)Cc1ccc(Br)cc1`, the Activity entry in [1], in series [10] and in series [11] was “Non-toxic” in each case. Also, the residual activity in the series listed under Mus musculus [2] is 95.7%. Besides, the result with BMDC and in the series on Mus musculus [3] was inactive. Also, the inhibition result (in series [4]; at TLR2/TLR6 (Mus musculus) [5]; in series [6]; in [7]; on TLR2/TLR6 (Mus musculus) [8]) was “Active” in each case. Besides, the outcome with Mus musculus [9] was Active. The inhibition entry on TLR2/TLR6 (Mus musculus) [12] is “inactive”.
